Entries after “also recorded” stand apart in the source; their conditions may differ. Counter-ions that a name gives are not always drawn.
What was measured:
[1] = system: MA-10 mouse tumor Leydig cells; assay: Steroidogenesis assay: progesterone production by RIA; assay type: cell-based; settings: for progesterone production: all tested concentrations (0–100 μM); for progesterone production / stimulation of progesterone production: 2 h incubation, RIA; for time of first maximum steroid production: 50 μM, 0–120 min, biphasic time response; for stimulation of progesterone production: 100 μM
In short: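 Cells were plated at 2.5 × 10^4 per well, left to adhere 18 h, washed with PBS, then given serum-free medium with 0–100 μM test compound from DMSO stocks (final DMSO <0.02%; controls matched). Incubation was 2 h, or 0–120 min at 50 μM (n=2). Medium progesterone was measured by RIA with anti-progesterone antisera and normalized to well protein (Bradford, BSA standard).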

[2] = system: MA-10 mouse tumor Leydig cells; assay: Cellular toxicity by MTT assay; assay type: cell-based; settings: 100 μM, 2 h
In short: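 MA-10 mouse Leydig tumor cells were grown in DMEM/F-12 Ham with 5% fetal bovine serum and 2.5% heat-inactivated horse serum. They were exposed to test compound for 2 h, at 100 μM or over 0.1–100 μM, and toxicity was read by MTT. Single-concentration data are mean ± S.E.M. (n=3), compared by one-way ANOVA with Newman-Keuls post-test. Dose curves were fitted by nonlinear regression.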

C57BL/6 mice = assay: SmartCube behavioral assay; assay type: in vivo, mouse; settings: for SmartCube signature after chronic administration: 50 mg/kg i.p. once a day for 13 days; for SmartCube signature after a single dose: 50 mg/kg i.p., day 1, 15 min after dose
In short: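 Mice received test compound at 50 mg/kg i.p. once daily for 13 days, dosed 15 min before a session presenting multiple challenges, with at least 12 mice per group. Behavioral features were analyzed by computer algorithms and data mining. They were compared with a database of signatures from reference antipsychotics, anxiolytics and antidepressants.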

mouse model of mania = settings: amphetamine and chlordiazepoxide induced; cited from earlier work
human GSK-3β = human GSK-3β (Homo sapiens, UniProt P49841); assay: GSK-3β inhibition, phosphorylation of primed substrate; assay type: biochemical
human GSK-3β, sequence (P49841 whole entry): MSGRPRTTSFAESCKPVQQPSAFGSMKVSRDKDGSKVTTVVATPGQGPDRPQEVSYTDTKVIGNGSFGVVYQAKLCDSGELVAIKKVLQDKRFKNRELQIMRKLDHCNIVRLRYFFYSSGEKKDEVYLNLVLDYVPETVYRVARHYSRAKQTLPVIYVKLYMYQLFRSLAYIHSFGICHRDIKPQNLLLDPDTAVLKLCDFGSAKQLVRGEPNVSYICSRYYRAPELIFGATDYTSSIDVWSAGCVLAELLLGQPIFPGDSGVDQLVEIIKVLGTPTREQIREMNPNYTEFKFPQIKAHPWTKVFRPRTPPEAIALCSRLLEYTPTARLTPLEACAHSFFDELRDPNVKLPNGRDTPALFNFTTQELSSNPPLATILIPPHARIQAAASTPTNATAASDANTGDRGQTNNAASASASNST

SMILES	progesterone production [1]	cellular toxicity (MTT) [2]	stimulation of progesterone production [1]	also measured
Cn1cc(C2=C(c3cnc4ccccn34)C(=O)NC2=O)c2cc(Br)ccc21 [Compound 20, 3-(5-Bromo-1-methyl-1H-indol-3-yl)-4-(imidazo[1,2-a]pyridin-3-yl)-1H-pyrrole-2,5-dione trifluoroacetate]	< 30 ng progesterone/mg protein			
Cn1cc(C2=C(c3coc4ccccc34)C(=O)NC2=O)c2cc(Br)ccc21 [Compound 1, 3-(benzofuran-3-yl)-4-(5-bromo-1-methyl-1H-indol-3-yl)-1H-pyrrole-2,5-dione]		either low or no apparent toxicity	bioactive in stimulating progesterone production	SmartCube signature after chronic administration (C57BL/6 mice): predicting anxiolytic-like activity; SmartCube signature after a single dose (C57BL/6 mice): Neither compound demonstrated any classified behavioral activity; time of first maximum steroid production [1]: ≤ 15 min; effect on hyperactivity (mouse model of mania): attenuates hyperactivity
COCCc1cccc2c(C3=C(c4coc5ccccc45)C(=O)NC3=O)cn(CCOC)c12 [Compound 23, 3-(Benzofuran-3-yl)-4-(1,7-bis(2-methoxyethyl)-1H-indol-3-yl)-1H-pyrrole-2,5-dione]	< 30 ng progesterone/mg protein	low, but observable signs of cytotoxicity		
O=C1NC(=O)C(c2cn3c4c(cc(Br)cc24)CNCC3)=C1c1coc2ccccc12 [Compound 26, 3-(Benzofuran-3-yl)-4-(9-bromo-1,2,3,4-tetrahydro-[1,4]diazepino[6,7,1-hi]indol-7-yl)-1H-pyrrole-2,5-dione trifluoroacetate]		toxic to the MA-10 cells	bioactive in stimulating progesterone production	
COCCn1cc(C2=C(c3coc4ccccc34)C(=O)NC2=O)c2cc(F)c(F)cc21 [Compound 12, 3-(Benzofuran-3-yl)-4-(5,6-difluoro-1-(2-methoxyethyl)-1H-indol-3-yl)-1H-pyrrole-2,5-dione]		significantly more cytotoxic; also recorded: toxic to the MA-10 cells	bioactive in stimulating progesterone production	
O=C1NC(=O)C(c2cn3c4c(cc(F)cc24)CN(C(=O)N2CCC(N4CCCCC4)CC2)CC3)=C1c1coc2ccccc12 [Compound 30, 3-(2-([1,4’-Bipiperidine]-1’-carbonyl)-9-fluoro-1,2,3,4-tetrahydro-[1,4]diazepino[6,7,1-hi]indol-7-yl)-4-(benzofuran-3-yl)-1H-pyrrole-2,5-dione trifluoroacetate]		significantly more cytotoxic		
O=C1NC(=O)C(c2cn3c4c(cc(F)cc24)CN(C(=O)N2CCOCC2)CC3)=C1c1coc2ccccc12 [Compound 31, 3-(Benzofuran-3-yl)-4-(9-fluoro-2-(morpholine-4-carbonyl)-1,2,3,4-tetrahydro-[1,4]diazepino[6,7,1-hi]indol-7-yl)-1H-pyrrole-2,5-dione]		significantly more cytotoxic		
COc1cc2c(C3=C(c4coc5ccccc45)C(=O)NC3=O)cn(C)c2cn1 [Compound 17, 3-(Benzofuran-3-yl)-4-(5-methoxy-1-methyl-1H-pyrrolo[2,3-c]pyridin-3-yl)-1H-pyrrole-2,5-dione]	< 30 ng progesterone/mg protein			
O=C1NC(=O)C(c2cn3c4c(cc(F)cc24)CNCC3)=C1c1coc2ccccc12 [Compound 25, 3-(Benzofuran-3-yl)-4-(9-fluoro-1,2,3,4-tetrahydro-[1,4]diazepino[6,7,1-hi]indol-7-yl)-1H-pyrrole-2,5-dione trifluoroacetate]	< 30 ng progesterone/mg protein			
Cn1cc(C2=C(c3coc4ccccc34)C(=O)NC2=O)c2cc(Br)cnc21 [Compound 13, 3-(Benzofuran-3-yl)-4-(5-bromo-1-methyl-1H-pyrrolo[2,3-b]pyridin-3-yl)-1H-pyrrole-2,5-dione]		either low or no apparent toxicity	bioactive in stimulating progesterone production	IC50 (human GSK-3β): 5 nM
Cn1cc(C2=C(c3cnc4ccccn34)C(=O)NC2=O)c2cc3c(cc21)OCO3 [Compound 19, 3-(Imidazo[1,2-a]pyridin-3-yl)-4-(5-methyl-5H-[1,3]dioxolo[4,5-f]indol-7-yl)-1H-pyrrole-2,5-dione trifluoroacetate]				IC50 (human GSK-3β): 5 nM
COCCc1cccc2c(C3=C(c4coc5ccccc45)C(=O)NC3=O)cn(C)c12 [Compound 21, 3-(Benzofuran-3-yl)-4-(7-(2-methoxyethyl)-1-methyl-1H-indol-3-yl)-1H-pyrrole-2,5-dione]		either low or no apparent toxicity	bioactive in stimulating progesterone production	
COCCn1cc(C2=C(c3coc4ccccc34)C(=O)NC2=O)c2cc(Br)cnc21 [Compound 14, 3-(Benzofuran-3-yl)-4-(5-bromo-1-(2-methoxyethyl)-1H-pyrrolo[2,3-b]pyridin-3-yl)-1Hpyrrole-2,5-dione]		either low or no apparent toxicity	bioactive in stimulating progesterone production	
COCCn1cc(C2=C(c3coc4ccccc34)C(=O)NC2=O)c2ccccc21 [Compound 9, 3-(Benzofuran-3-yl)-4-(1-(2-methoxyethyl)-1H-indol-3-yl)-1H-pyrrole-2,5-dione]		either low or no apparent toxicity	bioactive in stimulating progesterone production	SmartCube signature after chronic administration (C57BL/6 mice): predicting anxiolytic-like activity; SmartCube signature after a single dose (C57BL/6 mice): Neither compound demonstrated any classified behavioral activity; time of first maximum steroid production [1]: ≤ 15 min
COCCn1cc(C2=C(c3coc4ccccc34)C(=O)NC2=O)c2cccnc21 [Compound 16, 3-(Benzofuran-3-yl)-4-(1-(2-methoxyethyl)-1H-pyrrolo[2,3-b]pyridin-3-yl)-1H-pyrrole-2,5-dione]	< 30 ng progesterone/mg protein	low, but observable signs of cytotoxicity		

From article PMC3777810 (Journal of medicinal chemistry, 2013)
